Results published in ChEMBL document CHEMBL1130216, “Design, synthesis, and dopamine receptor modulating activity of diketopiperazine peptidomimetics of L-prolyl-L-leucylglycinamide” (J Med Chem, 1997).
Where a SMILES comes first, the peptide text is derived from it.

Legend:
[1] = target: D(2) dopamine receptor (Bos taurus) (UniProt P20288); assay: Percentage of receptor in the high affinity form for the compound to Dopamine receptor D2 in absence of Gpp(NH)p; format: functional
How it was run: (§1)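 Bovine striatal membranes (150-200 µg protein) were incubated with 0.2 nM [3H]spiroperidol and varying N-propylnorapomorphine, with or without 100 µM Gpp(NH)p and 100 nM peptidomimetic, plus 50 nM ketanserin, for 1 h at 22 °C, then GF/B filtered. Nonspecific binding was set with 1.0 µM (+)-butaclamol. A two-site fit gave high/low-affinity fractions; Ki values came via Cheng-Prusoff. Mean ± SEM of 3-4 experiments.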

[2] = target: D(2) dopamine receptor (Bos taurus) (UniProt P20288); assay: Percentage of receptor in the high affinity form for the compound to Dopamine receptor D2 in presence of Gpp(NH)p; format: functional; how it was run: as §1
[3] = target: D(2) dopamine receptor (Bos taurus) (UniProt P20288); assay: Percentage of receptor in the low affinity form for the compound to Dopamine receptor D2 in absence of Gpp(NH)p; format: functional; how it was run: as §1
[4] = target: D(2) dopamine receptor (Bos taurus) (UniProt P20288); assay: Percentage of receptor in the low affinity form for the compound to Dopamine receptor D2 in presence of Gpp(NH)p; format: functional; how it was run: as §1
[5] = target: D(2) dopamine receptor (Bos taurus) (UniProt P20288); assay: Percentage of receptor in the low affinity form for the compound in absence of Gpp(NH)p (Pre treated with 1 uM) to Dopamine receptor D2
[6] = target: D(2) dopamine receptor (Bos taurus) (UniProt P20288); assay: Percentage of receptor in the high affinity form for the compound to Dopamine receptor D2 in presence of Gpp(NH)p (pre treated with 1 uM); format: functional
[7] = target: D(2) dopamine receptor (Bos taurus) (UniProt P20288); assay: Percentage of receptor in the high affinity form for the compound in absence of Gpp(NH)p (Pre treated with 1 uM) to Dopamine receptor D2
[8] = target: D(2) dopamine receptor (Bos taurus) (UniProt P20288); assay: Percentage of receptor in the low affinity form for the compound to Dopamine receptor D2 in presence of Gpp(NH)p (pre treated with 1 uM)

Sequence of D(2) dopamine receptor (Bos taurus) (P20288 whole entry): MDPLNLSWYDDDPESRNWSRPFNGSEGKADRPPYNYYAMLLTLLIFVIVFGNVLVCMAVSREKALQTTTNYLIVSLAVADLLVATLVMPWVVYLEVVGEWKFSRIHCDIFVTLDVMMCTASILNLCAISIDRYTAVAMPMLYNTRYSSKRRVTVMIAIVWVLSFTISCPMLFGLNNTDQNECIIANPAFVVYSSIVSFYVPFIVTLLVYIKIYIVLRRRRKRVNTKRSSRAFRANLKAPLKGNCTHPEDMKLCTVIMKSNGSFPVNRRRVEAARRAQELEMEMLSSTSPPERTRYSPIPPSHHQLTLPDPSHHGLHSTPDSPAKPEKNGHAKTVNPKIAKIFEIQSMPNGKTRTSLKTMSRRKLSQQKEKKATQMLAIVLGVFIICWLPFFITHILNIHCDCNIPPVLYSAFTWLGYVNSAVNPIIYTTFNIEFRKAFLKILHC

| RH [1] [%] | RH [2] [%] | RL [3] [%] | RL [4] [%] | RL [5] [%] | RH [6] [%] | RH [7] [%] | RL [8] [%] | SMILES |
| --- | --- | --- | --- | --- | --- | --- | --- | --- |
| 56.2 | 18.8 | 43.8 | 81.2 |  |  |  |  | CC(C)C[C@@H](C(=O)NCC(N)=O)N1CC(=O)N2CCC[C@H]2C1=O |
| 46 | 22 | 55 | 78 |  |  |  |  | NC(=O)CN1CC[C@@H](N2CC(=O)N3CCC[C@H]3C2=O)C1=O |
| 49 | 18.5 | 51 | 81.5 |  |  |  |  | NC(=O)[C@H]1CS[C@@H]2C[C@@H](N3CC(=O)N4CCC[C@H]4C3=O)C(=O)N12 |
| 49 | 19 | 51 | 82 | 41 | 32 | 61 | 72 | CC(C)C[C@H](NC(=O)[C@@H]1CCCN1)C(=O)NCC(N)=O (H-Pro-Leu-Gly-NH2) |
